In brackets after ≈: the same amount, converted by molar mass.
Tests used:
[1] = system: Pseudomonas aeruginosa; test: Antibacterial activity against wild type Pseudomonas aeruginosa assessed as inhibition of bacterial growth; type: functional, organism-based
[2] = system: Staphylococcus aureus; test: Antibacterial activity against Staphylococcus aureus ATCC 25923 incubated for 24 hrs by twofold serial dilution method; type: functional
Outline: (§1)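 MICs by twofold serial dilution in 96-well plates from 10 mM DMSO stocks. Cultures grown in the indicated media; for E. coli, A. baumannii and P. aeruginosa, inducers were 0.1% arabinose, 1% arabinose and 0.1 mM IPTG respectively.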

[3] = system: Acinetobacter baumannii; test: Antibacterial activity against recombinant OM pore producing Acinetobacter baumannii assessed as inhibition of bacterial growth; type: functional, organism-based
[4] = system: Pseudomonas aeruginosa; test: Antibacterial activity against recombinant OM pore producing Pseudomonas aeruginosa assessed as inhibition of bacterial growth; type: functional, organism-based
[5] = system: Pseudomonas aeruginosa; test: Antibacterial activity against efflux pump lacking Pseudomonas aeruginosa assessed as inhibition of bacterial growth; type: functional, organism-based
[6] = system: Escherichia coli; test: Antibacterial activity against efflux pump lacking/recombinant OM pore producing Escherichia coli assessed as inhibition of bacterial growth; type: functional, organism-based
[7] = system: Acinetobacter baumannii; test: Antibacterial activity against efflux pump lacking/recombinant OM pore producing Acinetobacter baumannii incubated for 24 hrs by twofold serial dilution method; type: functional; outline: as §1
[8] = system: Pseudomonas aeruginosa; test: Antibacterial activity against efflux pump lacking/recombinant OM pore producing Pseudomonas aeruginosa incubated for 24 hrs by twofold serial dilution method; type: functional; outline: as §1
[9] = system: Acinetobacter baumannii; test: Antibacterial activity against efflux pump lacking/recombinant OM pore producing Acinetobacter baumannii assessed as inhibition of bacterial growth; type: functional, organism-based
[10] = system: Escherichia coli; test: Antibacterial activity against efflux pump lacking/recombinant OM pore producing Escherichia coli incubated for 24 hrs by twofold serial dilution method; type: functional
Outline: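 E. coli efflux-knockout/hyperporinated strain grown in M9 medium with 50 mM MOPS (pH 7.2) and 0.2% xylose. OM pore induced with 0.1% arabinose. Compounds come from 10 mM DMSO stocks and are twofold serially diluted in 96-well plates.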

[11] = system: Escherichia coli; test: Antibacterial activity against Escherichia coli SQ110 DTC incubated for 24 hrs by twofold serial dilution method; type: functional; outline: as §1
[12] = system: Escherichia coli; test: Antibacterial activity against recombinant OM pore producing Escherichia coli assessed as inhibition of bacterial growth; type: functional, organism-based
[13] = system: Escherichia coli; test: Antibacterial activity against Escherichia coli SQ110 incubated for 24 hrs by twofold serial dilution method; type: functional; outline: as §1
[14] = system: Pseudomonas aeruginosa; test: Antibacterial activity against efflux pump lacking/recombinant OM pore producing Pseudomonas aeruginosa assessed as inhibition of bacterial growth; type: functional, organism-based
[15] = system: Escherichia coli; test: Antibacterial activity against Escherichia coli SQ110 DTC G2032A incubated for 24 hrs by twofold serial dilution method; type: functional
Outline: (§2)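 E. coli SQDTC (TolC-deficient, single rRNA operon) carrying LZD-resistant 23S rRNA substitutions. Compounds come from 10 mM DMSO stocks and are twofold serially diluted in 96-well plates.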

[16] = system: Escherichia coli; test: Antibacterial activity against Escherichia coli SQ110 DTC C2610A incubated for 24 hrs by twofold serial dilution method; type: functional; outline: as §2
[17] = system: Acinetobacter baumannii; test: Antibacterial activity against wild type Acinetobacter baumannii assessed as inhibition of bacterial growth; type: functional, organism-based
[18] = system: Escherichia coli; test: Antibacterial activity against efflux pump lacking Escherichia coli assessed as inhibition of bacterial growth; type: functional, organism-based
[19] = system: Escherichia coli; test: Antibacterial activity against wild type Escherichia coli assessed as inhibition of bacterial growth; type: functional, organism-based
[20] = system: Acinetobacter baumannii; test: Antibacterial activity against efflux pump lacking Acinetobacter baumannii assessed as inhibition of bacterial growth; type: functional, organism-based
[21] = system: Klebsiella aerogenes; test: Antibacterial activity against multidrug resistant Klebsiella aerogenes ATCC13048 assessed as inhibition of bacterial growth incubated for 24 hrs in M9-MOPS medium by twofold serial dilution method; type: functional
[22] = system: Klebsiella pneumoniae; test: Antibacterial activity against multidrug resistant Klebsiella pneumoniae ATCC43816 assessed as inhibition of bacterial growth incubated for 24 hrs in M9-MOPS medium by twofold serial dilution method; type: functional
[23] = system: Pseudomonas aeruginosa; test: Antibacterial activity against multidrug resistant Pseudomonas aeruginosa BAA 2108 assessed as inhibition of bacterial growth incubated for 24 hrs in MHI medium by twofold serial dilution method; type: functional
[24] = system: Acinetobacter baumannii; test: Antibacterial activity against multidrug resistant Acinetobacter baumannii Ab5075 assessed as inhibition of bacterial growth incubated for 24 hrs in MHI medium by twofold serial dilution method; type: functional
[25] = system: Acinetobacter baumannii; test: Antibacterial activity against multidrug resistant Acinetobacter baumannii AYE assessed as inhibition of bacterial growth incubated for 24 hrs in M9-MOPS medium by twofold serial dilution method; type: functional
[26] = system: Klebsiella pneumoniae; test: Antibacterial activity against multidrug resistant Klebsiella pneumoniae ATCC43816 assessed as inhibition of bacterial growth incubated for 24 hrs in MHI medium by twofold serial dilution method; type: functional
[27] = system: Acinetobacter baumannii; test: Antibacterial activity against multidrug resistant Acinetobacter baumannii AYE assessed as inhibition of bacterial growth incubated for 24 hrs in MHI medium by twofold serial dilution method; type: functional
[28] = system: Klebsiella pneumoniae; test: Antibacterial activity against multidrug resistant Klebsiella pneumoniae ATCC43816 assessed as inhibition of bacterial growth incubated for 24 hrs in MHI medium by twofold serial dilution method; conditions: ATCC43816, 24 h
[29] = system: Pseudomonas aeruginosa; test: Antibacterial activity against multidrug resistant Pseudomonas aeruginosa BAA 2108 assessed as inhibition of bacterial growth incubated for 24 hrs in M9-MOPS medium by twofold serial dilution method; type: functional
[30] = system: Pseudomonas aeruginosa; test: Antibacterial activity against multidrug resistant Pseudomonas aeruginosa BAA 2109 assessed as inhibition of bacterial growth incubated for 24 hrs in […] medium by twofold serial dilution method; type: functional
[31] = system: Klebsiella pneumoniae; test: Antibacterial activity against multidrug resistant Klebsiella pneumoniae ATCC13883 assessed as inhibition of bacterial growth incubated for 24 hrs in M9-MOPS medium by twofold serial dilution method; type: functional
[32] = system: Klebsiella pneumoniae; test: Antibacterial activity against multidrug resistant Klebsiella pneumoniae ATCC13883 assessed as inhibition of bacterial growth incubated for 24 hrs in MHI medium by twofold serial dilution method; type: functional
[33] = system: Acinetobacter baumannii; test: Antibacterial activity against multidrug resistant Acinetobacter baumannii Ab5075 assessed as inhibition of bacterial growth incubated for 24 hrs in M9-MOPS medium by twofold serial dilution method; type: functional
[34] = system: Pseudomonas aeruginosa; test: Antibacterial activity against multidrug resistant Pseudomonas aeruginosa BAA 2109 assessed as inhibition of bacterial growth incubated for 24 hrs in MHI medium by twofold serial dilution method; type: functional

SMILES	IC50 [1]	MIC [2]	IC50 [3]	IC50 [4]	IC50 [5]	IC50 [6]	MIC [7]	MIC [8]	IC50 [9]	MIC [10]	MIC [11]	IC50 [12]	MIC [13]	IC50 [14]	MIC [15]	MIC [16]	IC50 [17]	IC50 [18]	IC50 [19]	IC50 [20]	further results
O=C(O)c1ccc(-c2ccc(N3C[C@H](CO)OC3=O)cc2F)cc1	> 100 µM	6.25 µM (≈ 2.07 µg/mL)	55.5 µM	> 100 µM	> 100 µM	2.6 µM	50 µM	> 100 µM	10.2 µM	12.5 µM	25 µM (≈ 8.28 µg/mL)	> 100 µM	> 100 µM	8.9 µM	50 µM (≈ 16.6 µg/mL)	25 µM (≈ 8.28 µg/mL)	> 100 µM	54 µM	> 100 µM	12.8 µM	
Nc1ncc(-c2ccc(N3C[C@H](CO)OC3=O)cc2F)cn1	> 100 µM	6.25 µM (≈ 1.9 µg/mL)	> 100 µM	> 100 µM	> 100 µM	1.5 µM	50 µM	12.5 µM	53 µM	> 100 µM	25 µM (≈ 7.61 µg/mL)	2 µM	> 100 µM	33 µM	100 µM (≈ 30.4 µg/mL)	50 µM (≈ 15.2 µg/mL)	> 100 µM	5.9 µM	> 100 µM	53 µM	
O=C1O[C@@H](CO)CN1c1ccc(-c2cccc(CO)c2)c(F)c1	> 100 µM		10.8 µM	> 100 µM	15.5 µM	2 µM			7.6 µM			1.5 µM		13 µM			45.8 µM	1.5 µM	66.9 µM	5.4 µM	MIC [21]: > 200 µM; MIC [22]: > 200 µM; MIC [23]: > 200 µM; MIC [24]: > 200 µM; MIC [25]: 200 µM (≈ 63.5 µg/mL); MIC [26]: > 200 µM; MIC [27]: > 200 µM; MIC [28]: > 200 µM; MIC [29]: > 200 µM; MIC [30]: > 200 µM; MIC [31]: 200 µM (≈ 63.5 µg/mL); MIC [32]: > 200 µM; MIC [33]: 200 µM (≈ 63.5 µg/mL); MIC [34]: > 200 µM
CC(C)c1ccc(-c2ccc(N3C[C@H](CO)OC3=O)cc2F)c(C(C)C)c1	> 100 µM		77.9 µM	> 100 µM	49 µM	6.6 µM			8.2 µM			20.4 µM		22.3 µM			> 100 µM	15.9 µM	99.1 µM	17.3 µM	
CC(C)(C)Oc1cc(-c2ccc(N3C[C@H](CO)OC3=O)cc2F)cnc1C#N	> 100 µM		> 100 µM	> 100 µM	> 100 µM	> 100 µM			> 100 µM			> 100 µM		> 100 µM			> 100 µM	> 100 µM	> 100 µM	> 100 µM	
C[n+]1ccccc1-c1ccc(-c2ccc(N3C[C@H](CO)OC3=O)cc2F)cc1	> 100 µM		13.3 µM	15.9 µM	8.4 µM	4.4 µM			10.2 µM			13.2 µM		1.2 µM			> 100 µM	3.1 µM	72.6 µM	20.4 µM	
